Assay results taken from ChEMBL document CHEMBL2429846, “Inhibition of monoamine oxidase by 3,4-dihydro-2(1H)-quinolinone derivatives” (Bioorg Med Chem Lett, 2013).

Assays:
Homo sapiens = species on record: Homo sapiens; assay: Selectivity index, ratio of IC50 for recombinant human MAO-A to IC50 for recombinant human MAO-B
How it was run: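 The index was calculated as IC50(MAO-A)/IC50(MAO-B), giving selectivity for the MAO-B isoform.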

[1] = molecular target: T1, Amine oxidase [flavin-containing] B (Homo sapiens, UniProt P27338); assay: Inhibition of recombinant human MAO-B assessed as inhibition of kynuramine conversion to fluorescent metabolite 4-hydroxyquinoline after 20 mins by fluorescence spectrophotometry
T1 sequence (P27338 whole entry): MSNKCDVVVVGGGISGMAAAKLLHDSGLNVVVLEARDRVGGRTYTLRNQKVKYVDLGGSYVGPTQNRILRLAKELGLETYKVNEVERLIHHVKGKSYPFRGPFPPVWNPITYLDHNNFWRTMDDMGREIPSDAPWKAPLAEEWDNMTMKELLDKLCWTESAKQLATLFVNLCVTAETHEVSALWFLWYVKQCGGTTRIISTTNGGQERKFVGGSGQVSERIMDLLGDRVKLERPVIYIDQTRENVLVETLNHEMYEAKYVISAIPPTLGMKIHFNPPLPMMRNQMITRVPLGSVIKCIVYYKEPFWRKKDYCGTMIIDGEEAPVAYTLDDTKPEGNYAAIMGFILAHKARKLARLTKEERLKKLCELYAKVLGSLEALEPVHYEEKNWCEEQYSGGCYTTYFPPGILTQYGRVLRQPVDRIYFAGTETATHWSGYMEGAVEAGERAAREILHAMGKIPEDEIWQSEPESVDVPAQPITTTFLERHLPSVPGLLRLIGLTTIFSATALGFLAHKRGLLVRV
How it was run: (§1)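 IC50 values were read from sigmoidal concentration–inhibition curves of enzyme activity plotted against log inhibitor concentration.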

[2] = molecular target: T2, Amine oxidase [flavin-containing] A (Homo sapiens, UniProt P21397); assay: Inhibition of recombinant human MAO-A assessed as inhibition of kynuramine conversion to fluorescent metabolite 4-hydroxyquinoline after 20 mins by fluorescence spectrophotometry; how it was run: as §1
T2 sequence (P21397 whole entry): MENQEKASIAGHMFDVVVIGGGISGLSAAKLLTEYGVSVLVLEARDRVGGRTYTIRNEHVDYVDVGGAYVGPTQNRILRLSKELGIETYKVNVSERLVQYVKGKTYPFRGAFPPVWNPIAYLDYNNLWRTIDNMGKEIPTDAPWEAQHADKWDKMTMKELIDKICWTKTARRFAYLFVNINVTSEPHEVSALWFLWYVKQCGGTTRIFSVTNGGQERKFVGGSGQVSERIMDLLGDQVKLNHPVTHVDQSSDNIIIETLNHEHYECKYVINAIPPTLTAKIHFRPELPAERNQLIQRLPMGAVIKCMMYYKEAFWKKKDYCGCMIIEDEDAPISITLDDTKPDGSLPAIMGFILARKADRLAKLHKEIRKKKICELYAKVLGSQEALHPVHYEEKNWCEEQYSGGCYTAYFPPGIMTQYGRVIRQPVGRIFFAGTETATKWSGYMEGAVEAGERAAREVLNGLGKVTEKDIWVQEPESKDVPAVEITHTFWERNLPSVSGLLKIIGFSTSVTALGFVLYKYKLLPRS

[3] = molecular target: T1, Amine oxidase [flavin-containing] B; assay: Reversible inhibition of recombinant human MAO-B using kynuramine as substrate assessed as residual activity at 100 times IC50 preincubated for 30 mins followed by 100 fold dilution measured after 20 mins by fluorescence spectrophotometry relative to control
[4] = molecular target: T1, Amine oxidase [flavin-containing] B; assay: Inhibition of recombinant human MAO-B assessed as inhibition of kynuramine conversion to fluorescent metabolite 4-hydroxyquinoline at 100 uM after 20 mins by fluorescence spectrophotometry
[5] = molecular target: T2, Amine oxidase [flavin-containing] A; assay: Inhibition of recombinant human MAO-A assessed as inhibition of kynuramine conversion to fluorescent metabolite 4-hydroxyquinoline at 100 uM after 20 mins by fluorescence spectrophotometry

Row | Ratio IC50 (Homo sapiens) | IC50 [1] | IC50 [2] | Activity [3] | inhibition (INH) [4] | inhibition (INH) [5] | Compound
1 | 6 | 4.01 µM | 25.3 µM | – | – | – | O=C1CCc2cc(OCc3ccccc3)ccc2N1
2 | 144 | 0.086 µM | 12.4 µM | – | – | – | O=C1CCc2cc(OCc3cccc(Br)c3)ccc2N1
3 | – | – | 7.98 µM | 36% | – | – | O=C1CCc2ccc(OCc3cccc(Br)c3)cc2N1
4 | 69 | 0.284 µM | 19.7 µM | – | – | – | O=C1CCc2cc(OCCCc3ccccc3)ccc2N1
5 | 10 | 2.33 µM | 22.5 µM | – | – | – | O=C1CCc2cc(OCCc3ccccc3)ccc2N1
6 | – | – | 183 µM | – | Not Active | – | O=C1CCc2ccc(O)cc2N1
7 | 281 | 0.191 µM | 53.7 µM | – | – | – | O=C1CCc2ccc(OCCc3ccccc3)cc2N1
8 | 173 | 0.13 µM | 22.5 µM | – | – | – | O=C1CCc2ccc(OCCCc3ccccc3)cc2N1
9 | 82 | 0.62 µM | 50.6 µM | – | – | – | O=C1CCc2cc(OCc3cccc(Cl)c3)ccc2N1
10 | – | – | – | – | – | Not Active | O=C1CCc2ccc(OCc3cccc(Cl)c3)cc2N1
11 | 2380 | 0.038 µM | 90.4 µM | – | – | – | O=C1CCc2ccc(OCc3ccccc3)cc2N1
12 | 0.8 | 201 µM | 161 µM | – | – | – | O=C1CCc2cc(O)ccc2N1
